{
  "source": "paper PMC3869895",
  "about": "(Investigational New Drugs, 2013)",
  "key": {"[1]": {"conditions": "cited from earlier work"}, "[2]": {"experiment": "Pharmacokinetic analysis of total and unbound RO4929097 in serial plasma", "type": "in vivo, human"}, "advanced solid tumors": {"system": "advanced solid tumors", "experiment": "Antitumor activity by RECIST 1.1", "type": "in vivo, human", "conditions": "with gemcitabine", "method_in_brief": "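Oral test compound once daily on days 1–3, 8–10, […] and 22–24 of 28-day cycles, fasting, with IV gemcitabine 1,000 mg/m2 on days 1, 8 and 15. Measurable disease required. Radiographic restaging every 2 cycles, scored by RECIST 1.1. Prolonged stable disease means stable disease for 4 or more months. Treatment continued until unacceptable toxicity, progression, withdrawal or study completion.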"}, "[3]": {"conditions": "in vitro; rather than overt cell death; no reference given; cited from earlier work"}, "xenograft models": {"system": "xenograft models", "conditions": "intermittent and daily dosing in xenograft models; cited from earlier work"}, "[4]": {"system": "circulating angiogenesis factors", "conditions": "in vitro; cited from earlier work"}, "[5]": {"conditions": "stated as given in discussion; no reference given; cited from earlier work"}, "gamma secretase": {"system": "gamma secretase", "conditions": "cited from earlier work"}, "[6]": {"system": "patients with advanced solid tumors", "experiment": "Phase I 3+3 dose escalation: dose limiting toxicities and adverse events", "type": "in vivo, human"}, "[7]": {"conditions": "dose level 3 (45 mg) + gemcitabine, CTCAE v4"}},
  "note": "Entries after “also recorded” stand apart in the source; their conditions may differ.",
  "data": [
    {"smiles": "CC(C)(C(=O)NCC(F)(F)C(F)(F)F)C(=O)N[C@@H]1C(=O)Nc2ccccc2-c2ccccc21", "note": "[RO4929097]", "values": [
      {"measurement": "protein binding", "setting": "[1]", "value": "highly protein bound"},
      {"measurement": "autoinduction (Day 10: Day 1 total and free AUC 0-24)", "setting": "[2]; dose levels 45 and 90 mg", "value": "presence of autoinduction"},
      {"measurement": "day 10: day 1 areas under the curve", "setting": "[2]; with increasing dose levels", "value": "below 1"},
      {"measurement": "stable disease > 4 months (prolonged stable disease), number of patients", "setting": "advanced solid tumors; 18 patients enrolled", "value": 3, "unit": "patients"},
      {"measurement": "Best response (RECIST 1.1)", "setting": "advanced solid tumors; one patient with nasopharyngeal carcinoma, 45 mg dose level", "value": "partial response"},
      {"measurement": "cell phenotype", "setting": "[3]", "value": "more flattened phenotype"},
      {"measurement": "antitumor activity", "setting": "xenograft models", "value": "demonstrates antitumor activity"},
      {"measurement": "expression of circulating angiogenesis factors", "setting": "[4]", "value": "reduce the expression"},
      {"measurement": "half-life", "setting": "[5]", "value": "approximately 20 h"},
      {"measurement": "inhibition of gamma secretase", "setting": "gamma secretase", "value": "potent inhibitor"},
      {"measurement": "DLT Event", "setting": "[6]; dose level 2 (30 mg) + gemcitabine", "value": "Transaminitis"},
      {"measurement": "Grade of DLT event Transaminitis", "setting": "[6]; dose level 2 (30 mg) + gemcitabine, CTCAE v4", "value": 3},
      {"measurement": "DLT Event", "setting": "[6]; dose level 3 (45 mg) + gemcitabine", "value": "Transaminitis; also recorded: Maculopapular rash"},
      {"measurement": "Grade of DLT event Maculopapular rash", "setting": "[6]; [7]", "value": 3},
      {"measurement": "Grade of DLT event Transaminitis", "setting": "[6]; [7]", "value": 3},
      {"measurement": "DLT Event", "setting": "[6]; dose level 4 (90 mg) + gemcitabine", "value": "Transaminitis"},
      {"measurement": "Grade of DLT event Transaminitis", "setting": "[6]; dose level 4 (90 mg) + gemcitabine, CTCAE v4", "value": 3},
      {"measurement": "Grade of DLT event <75 % RO doses", "setting": "[6]; dose level 4 (90 mg) + gemcitabine, secondary to prolonged neutropenia", "value": 3},
      {"measurement": "maximum tolerated dose", "setting": "[6]; in combination with gemcitabine, exceeded at this dose", "value": "< 90", "unit": "mg"}
    ]}
  ]
}
